ChEMBL document CHEMBL1122781, “[(Aminomethyl)aryloxy]acetic acid esters. A new class of high-ceiling diuretics. 1. Effects of nitrogen and aromatic nuclear substitution” (J Med Chem, 1984)

Assays:
Rattus norvegicus = assay: Diuretic activity was evaluated by measuring amount of Na+ during 0-6 h in urine of normotensive saline loaded rats at 10.0 mg/kg, po; format: ADME, organism-based; parameters: dose 10 mg/kg, route oral; conditions: in vivo
Procedure, shortened: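 Male normotensive Sprague–Dawley rats (275–375 g), eight per group. Test compound or vehicle (0.2% methylcellulose in water, 2 mL/kg) is given by mouth, followed at once by a 0.9% saline load equal to 5% of body weight. Rats are housed in metabolism cages without food or water. Urine is collected at 2, 6 and 24 h and assayed for Na+, K+, Cl−, uric acid and osmolality.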

Canis familiaris [1] = assay: Diuretic activity was evaluated by measuring amount of K+ during 0-6 hr in urine of normotensive saline loaded dogs at 0.03mg/kg, po; format: ADME, organism-based, Canis lupus familiaris; conditions: dog, in vivo
Procedure, shortened: (§1)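 Conscious female dogs, each given one oral dose per experiment. Urine and heparinized venous plasma were taken at each collection time. Urine was centrifuged and chilled, and plasma was separated within 30 min. Both were assayed for Na+, K+, Cl−, urate and glucose. Results are mean excretion in mequiv kg−1 (6 h)−1, with at least two dogs per dose.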

Canis familiaris [2] = assay: Diuretic activity was evaluated by measuring amount of K+ during 0-6 hr in urine of normotensive saline loaded dogs at 0.1 mg/kg, po; format: ADME, organism-based, Canis lupus familiaris; parameters: dose 0.1 mg/kg, route oral; conditions: dog, in vivo; procedure, shortened: as §1

Diuretic activity (Rattus norvegicus): 14 m equiv kg-1 | Diuretic activity (Canis familiaris [1]): 0.3 m equiv kg-1 | Diuretic activity (Canis familiaris [2]): 0.6 m equiv kg-1
Compound: CCOC(=O)COc1ccc(C(=O)c2ccc(O)c(CN)c2)c(Cl)c1Cl.Cl
